# Measured values as given in ChEMBL document CHEMBL2375357, “Design, synthesis and cytotoxicity of cell death mechanism of rotundic acid derivatives” (Bioorg Med Chem Lett, 2013).
# Active and inactive are the calls of the source. The rule behind the calls is not given here.
# Key:
# Assay type in all cases: functional, cell-based
# NCI-H446 = test: Cytotoxicity against human NCI-H446 cells after 24 hrs by MTT assay; conditions: NCI-H446, 24 h
# Outline: (§1)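 MTT antiproliferative assay on human tumour lines A-375 (melanoma), SPC-A1 (lung adenocarcinoma), HeLa (cervical), HepG2 (hepatoma) and NCI-H446 (small cell lung cancer). Parent rotundic acid run alongside as positive control. IC50 given as mean ± SD, n = 3, each experiment repeated at least three times. Values above 100 μM reported as >100.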
# HeLa [1] = test: Cytotoxicity against human HeLa cells after 24 hrs by MTT assay; outline: as §1
# HepG2 = test: Cytotoxicity against human HepG2 cells after 24 hrs by MTT assay; conditions: HepG2, 24 h; outline: as §1
# A-375 = test: Cytotoxicity against human A375 cells after 24 hrs by MTT assay; conditions: A-375, 24 h; outline: as §1
# [2] = Cytotoxicity against human SPC-A1 cells after 24 hrs by MTT assay; conditions: SPCA1, 24 h; outline: as §1
# HeLa [3] = test: Induction of apoptosis in human HeLa cells assessed as increase in caspase 3 cleavage after 24 hrs by Western blot analysis
# Outline: (§2)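 HeLa cells treated 24 h at 10, 20 and 40 μM. Cisplatin (10 μg/ml) served as positive-control treatment, with an untreated control group for comparison. Bax, Bcl-2, cytochrome C, caspase-3 and cleaved caspase-3 protein levels detected by western blot. Bax/Bcl-2 ratio derived from the band levels. Significance tested against the control group.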
# HeLa [4] = test: Induction of apoptosis in human HeLa cells assessed as increase in caspase 3 expression at 10 to 40 uM after 24 hrs by Western blot analysis; outline: as §2
# HeLa [5] = test: Induction of apoptosis in human HeLa cells assessed as increase in ratio of Bax to Bcl2 expression after 24 hrs by Western blot analysis; outline: as §2
# HeLa [6] = test: Induction of apoptosis in human HeLa cells assessed as increase in cytochrome C expression after 24 hrs by Western blot analysis; outline: as §2
# HeLa [7] = test: Induction of apoptosis in human HeLa cells assessed as increase in Bax expression after 24 hrs by Western blot analysis; outline: as §2
# HeLa [8] = test: Induction of apoptosis in human HeLa cells assessed as decrease in Bcl2 expression after 24 hrs by Western blot analysis; outline: as §2
Compound,IC50 (NCI-H446) [µM],IC50 (HeLa [1]) [µM],IC50 (HepG2) [µM],IC50 (A-375) [µM],IC50 [2] [µM],Activity (HeLa [3]),Activity (HeLa [4]),Activity (HeLa [5]),Activity (HeLa [6]),Activity (HeLa [7]),Activity (HeLa [8])
C[C@@H]1CC[C@]2(C(=O)Nc3ccccc3)CC[C@]3(C)C(=CC[C@@H]4[C@@]5(C)CC[C@H](O)[C@@](C)(CO)[C@@H]5CC[C@]43C)[C@@H]2[C@]1(C)O,70.8,23.2,64.7,70.8,> 100,,,,,,
CC(=O)OC[C@@]1(C)[C@@H]2CC[C@]3(C)[C@H](CC=C4[C@H]5[C@](C(=O)NCCCO)(CC[C@@H](C)[C@@]5(C)O)CC[C@]43C)[C@@]2(C)CC[C@@H]1OC(C)=O,5.08,6.97,5.49,3.28,13.4,,,,,,
CC(CO)NC(=O)[C@]12CC[C@@H](C)[C@@](C)(O)[C@H]1C1=CC[C@@H]3[C@@]4(C)CC[C@H](O)[C@@](C)(CO)[C@@H]4CC[C@@]3(C)[C@]1(C)CC2 (stereo partly specified),39.8,28.8,55.1,35.5,> 100,,,,,,
CC(=O)OC[C@@]1(C)[C@@H]2CC[C@]3(C)[C@H](CC=C4[C@H]5[C@](C(=O)NCCO)(CC[C@@H](C)[C@@]5(C)O)CC[C@]43C)[C@@]2(C)CC[C@@H]1OC(C)=O,6.67,2.83,4.4,5.49,3.61,Dose-dependent effect,Active,Dose-dependent effect,Active,Dose-dependent effect,Dose-dependent effect
CC(=O)OCc1ccccc1NC(=O)[C@]12CC[C@@H](C)[C@@](C)(O)[C@H]1C1=CC[C@@H]3[C@@]4(C)CC[C@H](OC(C)=O)[C@@](C)(COC(C)=O)[C@@H]4CC[C@@]3(C)[C@]1(C)CC2,69.7,4.27,12.3,9.12,13.2,,,,,,
CC(=O)OCCNC(=O)[C@]12CC[C@@H](C)[C@@](C)(O)[C@H]1C1=CC[C@@H]3[C@@]4(C)CC[C@H](OC(C)=O)[C@@](C)(COC(C)=O)[C@@H]4CC[C@@]3(C)[C@]1(C)CC2,18.6,5.39,4.44,4.17,9.37,,,,,,
CC(=O)OC[C@@]1(C)[C@@H]2CC[C@]3(C)[C@H](CC=C4[C@H]5[C@](C(=O)Nc6ccccc6)(CC[C@@H](C)[C@@]5(C)O)CC[C@]43C)[C@@]2(C)CC[C@@H]1OC(C)=O,24.8,15.8,22.2,17.7,16.2,,,,,,
C[C@@H]1CC[C@]2(C(=O)NCCO)CC[C@]3(C)C(=CC[C@@H]4[C@@]5(C)CC[C@H](O)[C@@](C)(CO)[C@@H]5CC[C@]43C)[C@@H]2[C@]1(C)O,24.7,> 100,45.6,21.4,> 100,,,,,,
C[C@@H]1CC[C@]2(C(=O)NCc3ccccc3)CC[C@]3(C)C(=CC[C@@H]4[C@@]5(C)CC[C@H](O)[C@@](C)(CO)[C@@H]5CC[C@]43C)[C@@H]2[C@]1(C)O,> 100,28.1,> 100,> 100,> 100,,,,,,
CC(=O)OC[C@@]1(C)[C@@H]2CC[C@]3(C)[C@H](CC=C4[C@H]5[C@](C(=O)NCc6ccccc6)(CC[C@@H](C)[C@@]5(C)O)CC[C@]43C)[C@@]2(C)CC[C@@H]1OC(C)=O,26.9,19.2,19.5,13.7,12.1,,,,,,
C[C@@H]1CC[C@]2(C(=O)O)CC[C@]3(C)C(=CC[C@@H]4[C@@]5(C)CC[C@H](O)[C@@](C)(CO)[C@@H]5CC[C@]43C)[C@@H]2[C@]1(C)O [ROTUNDIC ACID],11.4,31.9,7.33,16.6,84,,,,,,
C[C@@H]1CC[C@]2(C(=O)NCCCO)CC[C@]3(C)C(=CC[C@@H]4[C@@]5(C)CC[C@H](O)[C@@](C)(CO)[C@@H]5CC[C@]43C)[C@@H]2[C@]1(C)O,20.9,17.7,77.3,12.5,83.2,,,,,,
C[C@@H]1CC[C@]2(C(=O)Nc3ccccc3CO)CC[C@]3(C)C(=CC[C@@H]4[C@@]5(C)CC[C@H](O)[C@@](C)(CO)[C@@H]5CC[C@]43C)[C@@H]2[C@]1(C)O,14,12.3,> 100,19,> 100,,,,,,
CC(=O)OC[C@@]1(C)[C@@H]2CC[C@]3(C)[C@H](CC=C4[C@H]5[C@](C(=O)O)(CC[C@@H](C)[C@@]5(C)O)CC[C@]43C)[C@@]2(C)CC[C@@H]1OC(C)=O,7.11,13.1,6.85,11.4,23.2,,,,,,
CC(=O)OC[C@@]1(C)[C@@H]2CC[C@]3(C)[C@H](CC=C4[C@H]5[C@](C(=O)Nc6ccccc6CO)(CC[C@@H](C)[C@@]5(C)O)CC[C@]43C)[C@@]2(C)CC[C@@H]1OC(C)=O,7.03,3.32,4.45,3.71,8.09,,,,,,
CC(=O)OC[C@@]1(C)[C@@H]2CC[C@]3(C)[C@H](CC=C4[C@H]5[C@](C(=O)NC(C)CO)(CC[C@@H](C)[C@@]5(C)O)CC[C@]43C)[C@@]2(C)CC[C@@H]1OC(C)=O (stereo partly specified),5.51,11.3,7.3,4.77,12.9,,,,,,
CC(=O)OCCCNC(=O)[C@]12CC[C@@H](C)[C@@](C)(O)[C@H]1C1=CC[C@@H]3[C@@]4(C)CC[C@H](OC(C)=O)[C@@](C)(COC(C)=O)[C@@H]4CC[C@@]3(C)[C@]1(C)CC2,12.8,4.31,12,10.1,12,,,,,,
CC(=O)OCC(C)NC(=O)[C@]12CC[C@@H](C)[C@@](C)(O)[C@H]1C1=CC[C@@H]3[C@@]4(C)CC[C@H](OC(C)=O)[C@@](C)(COC(C)=O)[C@@H]4CC[C@@]3(C)[C@]1(C)CC2 (stereo partly specified),14.7,5.3,9.12,5.1,18.9,,,,,,
